# Legend:
# [1] = folding enthalpy; higher = less favourable; fluorescence melt of hairpins on a sequencing array, two-state fit; conditions: sodium 0.088 M
# In short: (§1)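 Melting temperature and folding enthalpy were derived from bootstrapped two-state fits. The fitted temperatures were raised by 9.35 °C to agree with UV melts, and four replicates were combined by inverse variance. The underlying data were Cy3 fluorescence images of library hairpins, with annealed Cy3 and quencher oligos, on a sequenced MiSeq flow cell in 50 mM Na-HEPES pH 8.0, 25 mM NaCl, taken in 2.5 °C steps up to 60 °C, normalised to pre-quench Cy3 and to control constructs.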
# [2] = melting temperature; fluorescence melt of hairpins on a sequencing array, two-state fit, raised by 9.35 °C to match UV melts; conditions: sodium 0.088 M
# In short: as §1
sequence,measurement,setting,value
GGAACGGGAAACCGTCCC ((.((((....)))).)),folding enthalpy,[1],-18.5 kcal/mol
same,Tm,[2],48.2 °C
GGAACGTCGAAAGACTCC (((..(((....)))))),folding enthalpy,[1],-11.7 kcal/mol
same,Tm,[2],32.1 °C
GGAACTGGAAACAATTCC ((((.((....)).)))),folding enthalpy,[1],-13.1 kcal/mol
same,Tm,[2],28.4 °C
GGAACTGGAAACAGTCCC ((.((((....)))).)),folding enthalpy,[1],-25.4 kcal/mol
same,Tm,[2],40 °C
GGAACTGGAAACGGTTCC (((((.(....).))))),folding enthalpy,[1],-34.9 kcal/mol
same,Tm,[2],51 °C
GGAAGACGAAAGTCGTCC (((.(((....))).))),folding enthalpy,[1],-18.9 kcal/mol
same,Tm,[2],56.2 °C
GGAAGAGGAAACCCTTCC (((((.(....).))))),folding enthalpy,[1],-30.7 kcal/mol
same,Tm,[2],37.8 °C
GGAAGCCCGAAAGGGTCC (((..(((....)))))),folding enthalpy,[1],-10.8 kcal/mol
same,Tm,[2],35.4 °C
GGAAGCCGAAAGGCCTCC (((.(((....))).))),folding enthalpy,[1],-20.2 kcal/mol
same,Tm,[2],48.4 °C
GGAAGCGAAAGCTATCC ((((((....))).))),folding enthalpy,[1],-14.6 kcal/mol
same,Tm,[2],40.9 °C
GGAAGCGAAAGCTCATCC ((((((....)))..))),folding enthalpy,[1],-10 kcal/mol
same,Tm,[2],29 °C
GGAAGCGAAAGCTCTTCC ((((((....)))..))),folding enthalpy,[1],-18.9 kcal/mol
same,Tm,[2],43 °C
GGAAGCGAAAGCTGGTCC ((((((....)))..))),folding enthalpy,[1],-11.6 kcal/mol
same,Tm,[2],36 °C
GGAAGGGGAAACTCTTCC (((((.(....).))))),folding enthalpy,[1],-39.7 kcal/mol
same,Tm,[2],46.3 °C
GGAAGTCCGAAAGGATCC (((..(((....)))))),folding enthalpy,[1],-11.9 kcal/mol
same,Tm,[2],28.7 °C
GGAAGTCGAAAGACGTCC (((.(((....))).))),folding enthalpy,[1],-23.7 kcal/mol
same,Tm,[2],52.2 °C
GGAAGTGGAAACACCTCC (((.(((....))).))),folding enthalpy,[1],-23.5 kcal/mol
same,Tm,[2],36.6 °C
GGAAGTGGAAACGCTTTC (.(((.(....).))).),folding enthalpy,[1],-19.6 kcal/mol
same,Tm,[2],31.4 °C
GGAATACGAAAGTATCC (((.(((....)))))),folding enthalpy,[1],-17.9 kcal/mol
same,Tm,[2],42.8 °C
GGAATCGAAAGATTTCC ((((((....))).))),folding enthalpy,[1],-27 kcal/mol
same,Tm,[2],41.5 °C
GGAATCGAAAGATTTTCC ((((((....)))..))),folding enthalpy,[1],-17.7 kcal/mol
same,Tm,[2],27.8 °C
GGAATCGCGAAAGCGTCC (((..(((....)))))),folding enthalpy,[1],-8.44 kcal/mol
same,Tm,[2],29.2 °C
GGAATCGGAAACGACTCC (((.(((....))).))),folding enthalpy,[1],-28.9 kcal/mol
same,Tm,[2],40.4 °C
GGAATCGGAAACGATTTC (.(((((....))))).),folding enthalpy,[1],-33.3 kcal/mol
same,Tm,[2],47.9 °C
GGAATCGGAAACGGTTCC ((((.((....)).)))),folding enthalpy,[1],-44.5 kcal/mol
same,Tm,[2],52.2 °C
GGAATGGGAAACCACTCC (((.(((....))).))),folding enthalpy,[1],-33.6 kcal/mol
same,Tm,[2],33.7 °C
GGAATGGGAAACCATTCC (((((((....))))))),folding enthalpy,[1],-45.1 kcal/mol
same,Tm,[2],60.4 °C
GGAATGGGAAACCGTTCC ((((.((....)).)))),folding enthalpy,[1],-39.1 kcal/mol
same,Tm,[2],50.8 °C
GGAATGGGAAACCGTTTC (.((.((....)).)).),folding enthalpy,[1],-18 kcal/mol
same,Tm,[2],30.7 °C
GGAATTGCGAAAGCATCC (((..(((....)))))),folding enthalpy,[1],-9.07 kcal/mol
same,Tm,[2],30.3 °C
GGAATTGGAAACAACTCC (((.(((....))).))),folding enthalpy,[1],-22.2 kcal/mol
same,Tm,[2],30.3 °C
GGAATTGGAAACAATCCC ((.((((....)))).)),folding enthalpy,[1],-20.1 kcal/mol
same,Tm,[2],35.6 °C
GGACAAGCGAAAGCTTCC (((..(((....)))))),folding enthalpy,[1],-12.3 kcal/mol
same,Tm,[2],29.2 °C
GGACAAGGAAACTCGTCC ((((.((....)).)))),folding enthalpy,[1],-29.2 kcal/mol
same,Tm,[2],39.2 °C
GGACAATCGAAAGATTCC (((..(((....)))))),folding enthalpy,[1],-8.86 kcal/mol
same,Tm,[2],27.5 °C
GGACACACGAAAGTGTCC (((..(((....)))))),folding enthalpy,[1],-30.7 kcal/mol
same,Tm,[2],57.9 °C
GGACACCGAAAGGTATCC (((.(((....))).))),folding enthalpy,[1],-30.4 kcal/mol
same,Tm,[2],47.5 °C
GGACACGAAAGTGATCC ((((((....))).))),folding enthalpy,[1],-21.7 kcal/mol
same,Tm,[2],48.5 °C
GGACACGAAAGTGCTTCC ((((((....)))..))),folding enthalpy,[1],-20.4 kcal/mol
same,Tm,[2],40.4 °C
GGACACGAAAGTGGTCC ((((((....))).))),folding enthalpy,[1],-21.6 kcal/mol
same,Tm,[2],57 °C
GGACACGCGAAAGCGTCC (((..(((....)))))),folding enthalpy,[1],-9.09 kcal/mol
same,Tm,[2],42.1 °C
GGACACTCGAAAGAGTCC (((..(((....)))))),folding enthalpy,[1],-15.9 kcal/mol
same,Tm,[2],39 °C
GGACAGCGAAAGCTATCC (((.(((....))).))),folding enthalpy,[1],-24.7 kcal/mol
same,Tm,[2],45 °C
GGACAGCGAAAGCTTCC (((.(((....)))))),folding enthalpy,[1],-20.9 kcal/mol
same,Tm,[2],43.5 °C
GGACAGGGAAACCTGTCC (((((((....))))))),folding enthalpy,[1],-37.4 kcal/mol
same,Tm,[2],68.3 °C
GGACAGTCGAAAGACTCC (((..(((....)))))),folding enthalpy,[1],-12.8 kcal/mol
same,Tm,[2],31 °C
GGACATCCGAAAGGATCC (((..(((....)))))),folding enthalpy,[1],-12.6 kcal/mol
same,Tm,[2],29.3 °C
GGACATCGAAAGATCTCC (((.(((....))).))),folding enthalpy,[1],-21.8 kcal/mol
same,Tm,[2],32.6 °C
GGACATCGAAAGATTCC (((.(((....)))))),folding enthalpy,[1],-26.4 kcal/mol
same,Tm,[2],38.6 °C
GGACATCGAAAGATTTCC (((.(((....))).))),folding enthalpy,[1],-32 kcal/mol
same,Tm,[2],39.6 °C
GGACATGGAAACATATCC (((.(((....))).))),folding enthalpy,[1],-21.6 kcal/mol
same,Tm,[2],30.5 °C
GGACATGGAAACGTGTTC (.(((.(....).))).),folding enthalpy,[1],-23.8 kcal/mol
same,Tm,[2],35 °C
GGACCACGAAAGTGATCC (((.(((....))).))),folding enthalpy,[1],-29.1 kcal/mol
same,Tm,[2],51.5 °C
GGACCAGAAATGGTCC ((((((....)))))),folding enthalpy,[1],-43.7 kcal/mol
same,Tm,[2],63.7 °C
GGACCCCGAAAGGGTCC (((.(((....)))))),folding enthalpy,[1],-30.2 kcal/mol
same,Tm,[2],68 °C
GGACCCGAAAGGGAGTCC ((((((....)))..))),folding enthalpy,[1],-20.9 kcal/mol
same,Tm,[2],49.9 °C
GGACCCGAAAGGGATTCC ((((((....)))..))),folding enthalpy,[1],-12.2 kcal/mol
same,Tm,[2],37.5 °C
GGACCCGAAAGGGCCTCC ((((((....)))..))),folding enthalpy,[1],-14.7 kcal/mol
same,Tm,[2],57.5 °C
GGACCCGAAAGGGTCTCC ((((((....)))..))),folding enthalpy,[1],-7.17 kcal/mol
same,Tm,[2],58.9 °C
GGACCCGGAAACGGGCCC ((.((((....)))).)),folding enthalpy,[1],-19.2 kcal/mol
same,Tm,[2],59.6 °C
GGACCCGGAAACGGGTTC (.(((((....))))).),folding enthalpy,[1],-25.6 kcal/mol
same,Tm,[2],59.4 °C
GGACCTCGAAAGAGATCC (((.(((....))).))),folding enthalpy,[1],-30.6 kcal/mol
same,Tm,[2],46.7 °C
GGACCTCGAAAGAGCTCC (((.(((....))).))),folding enthalpy,[1],-25.5 kcal/mol
same,Tm,[2],37 °C
GGACGCCCGAAAGGGTCC (((..(((....)))))),folding enthalpy,[1],-16.2 kcal/mol
same,Tm,[2],43.2 °C
GGACGCCGAAAGGCATCC (((.(((....))).))),folding enthalpy,[1],-22.6 kcal/mol
same,Tm,[2],52.6 °C
GGACGCGAAAGCGATCC ((((((....))).))),folding enthalpy,[1],-16.7 kcal/mol
same,Tm,[2],57.4 °C
GGACGCGAAAGCGTATCC ((((((....)))..))),folding enthalpy,[1],-9.56 kcal/mol
same,Tm,[2],37.4 °C
GGACGCGAAAGCGTCTCC ((((((....)))..))),folding enthalpy,[1],-6.35 kcal/mol
same,Tm,[2],62.5 °C
GGACGCGAAAGCGTTCC ((((((....))).))),folding enthalpy,[1],-14.1 kcal/mol
same,Tm,[2],61.8 °C
GGACGCGGAAACGCGTTC (.(((((....))))).),folding enthalpy,[1],-16.6 kcal/mol
same,Tm,[2],62.2 °C
GGACGGCGAAAGCCTTCC (((.(((....))).))),folding enthalpy,[1],-22.6 kcal/mol
same,Tm,[2],52.5 °C
GGACGGGGAAACCCACCC ((..(((....)))..)),folding enthalpy,[1],-10.4 kcal/mol
same,Tm,[2],26.1 °C
GGACGTGGAAACACACCC ((..(((....)))..)),folding enthalpy,[1],-7.91 kcal/mol
same,Tm,[2],25 °C
GGACGTGGAAACACGTTC (.(((((....))))).),folding enthalpy,[1],-23 kcal/mol
same,Tm,[2],53.7 °C
GGACTACGAAAGTAATCC (((.(((....))).))),folding enthalpy,[1],-33.4 kcal/mol
same,Tm,[2],38.7 °C
GGACTACGAAAGTATCC (((.(((....)))))),folding enthalpy,[1],-21.5 kcal/mol
same,Tm,[2],36.8 °C
GGACTAGCGAAAGCTTCC (((..(((....)))))),folding enthalpy,[1],-10.7 kcal/mol
same,Tm,[2],27.5 °C
GGACTCGAAAGAGATCC ((((((....))).))),folding enthalpy,[1],-22.1 kcal/mol
same,Tm,[2],44.7 °C
GGACTCGAAAGAGGTTCC ((((((....)))..))),folding enthalpy,[1],-17.6 kcal/mol
same,Tm,[2],33.8 °C
GGACTCGAAAGAGTCTCC ((((((....)))..))),folding enthalpy,[1],-10.4 kcal/mol
same,Tm,[2],53.3 °C
GGACTGGGAAACCAGTCC (((((((....))))))),folding enthalpy,[1],-35.3 kcal/mol
same,Tm,[2],68.5 °C
GGACTGGGAAACTAGTCC (((((.(....).))))),folding enthalpy,[1],-32.1 kcal/mol
same,Tm,[2],50.2 °C
GGAGAAACGAAAGTTTCC (((..(((....)))))),folding enthalpy,[1],-14.1 kcal/mol
same,Tm,[2],37.7 °C
GGAGAAGGAAACCTCTCC (((((.(....).))))),folding enthalpy,[1],-28.6 kcal/mol
same,Tm,[2],37.7 °C
GGAGACCGAAAGGTTTCC (((.(((....))).))),folding enthalpy,[1],-41.5 kcal/mol
same,Tm,[2],55.5 °C
GGAGACGAAAGTCCCTCC ((((((....)))..))),folding enthalpy,[1],-16.3 kcal/mol
same,Tm,[2],49.8 °C
GGAGACGAAAGTCTTCC ((((((....))).))),folding enthalpy,[1],-18 kcal/mol
same,Tm,[2],50.9 °C
GGAGACTCGAAAGAGTCC (((..(((....)))))),folding enthalpy,[1],-10 kcal/mol
same,Tm,[2],45.4 °C
GGAGAGCCGAAAGGCTCC (((..(((....)))))),folding enthalpy,[1],-6.93 kcal/mol
same,Tm,[2],43.3 °C
GGAGAGCGAAAGCTGTCC (((.(((....))).))),folding enthalpy,[1],-32.8 kcal/mol
same,Tm,[2],58.2 °C
GGAGAGGCGAAAGCCTCC (((..(((....)))))),folding enthalpy,[1],-7.4 kcal/mol
same,Tm,[2],49.5 °C
